Results on 2 compounds are retold here after PMC5548968 (Clinical cancer research : an official journal of the …, 2016).

pIC50: −log10 of the molar value.

In assay [1] the test system is BCR signaling (CD69 expression). Format: in vivo, C57BL/6 mice. The conditions noted are these: for effective dose (CD69 expression): oral gavage 0.1 to 30mg/kg, splenocytes 3 hours after dose, anti-IgM 18 h. The procedure, abridged:
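Female C57BL/6 mice (5/group/dose) were gavaged with vehicle or test compound at 0.1–30mg/kg. Splenocytes were taken 3 hours later and stimulated with goat anti-mouse IgM at 10μg/mL for 18 hours (37°C, 5% CO2). After Fc blocking, cells were stained for CD19 and CD69, with 7-AAD to exclude dead cells. CD69 on >5,000 gated CD19+ cells per sample was measured by flow cytometry.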

The test system of a further assay is BTK. Conditions: read-out: IC50 BTK; as previously reported; cited from earlier work.
For assay [2], the system named is kinases containing a conserved cysteine residue that aligns with the Cys481 in BTK. Conditions: cited from earlier work.
The test system of assay [3] is 395 wild-type human kinases. In words: DiscoverRx KINOMEscan ATP site dependent competition binding assay, kinase panel. The conditions noted are these: 1μM compound.
In a further assay the target is T1, ITK (Homo sapiens, UniProt Q08881).
T1 sequence (Q08881 1-620): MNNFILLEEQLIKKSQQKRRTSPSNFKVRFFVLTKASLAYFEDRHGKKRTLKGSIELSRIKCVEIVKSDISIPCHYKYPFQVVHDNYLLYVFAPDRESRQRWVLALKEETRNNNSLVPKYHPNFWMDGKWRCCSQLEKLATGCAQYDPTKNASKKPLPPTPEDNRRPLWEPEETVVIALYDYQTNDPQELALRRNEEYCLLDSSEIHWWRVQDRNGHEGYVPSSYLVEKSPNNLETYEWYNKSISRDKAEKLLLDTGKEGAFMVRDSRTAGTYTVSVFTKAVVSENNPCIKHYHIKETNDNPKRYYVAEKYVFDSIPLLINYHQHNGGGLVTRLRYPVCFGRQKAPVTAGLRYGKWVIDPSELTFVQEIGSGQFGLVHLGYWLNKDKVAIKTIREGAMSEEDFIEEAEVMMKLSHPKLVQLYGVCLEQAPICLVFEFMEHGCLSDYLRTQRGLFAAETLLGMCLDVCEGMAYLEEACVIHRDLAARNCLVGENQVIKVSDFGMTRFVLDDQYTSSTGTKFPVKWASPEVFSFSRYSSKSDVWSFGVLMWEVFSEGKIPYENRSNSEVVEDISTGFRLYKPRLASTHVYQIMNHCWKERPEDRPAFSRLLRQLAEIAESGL
In words: DiscoverRx KINOMEscan competition binding assay, ITK. Conditions: 1μM compound.

For assay [4], the system named is BCR stimulation by anti-IgM (CD69) in CLL patient MNCs. Format: cell-based, human. The conditions noted are these: 1μM pretreatment 3 hours, anti-IgM 18 h.
The subject of assay [5] is phospho-BTK(Y223). In words: in vitro phospho-flow in CLL patient MNCs, phospho-BTK. Format: cell-based, human. Conditions: 1μM, one hour.
Assay [6] deals with phospho-S6(S235/236). The assay can be described thus: in vitro phospho-flow in CLL patient MNCs, phospho-S6. Format: cell-based, human. The conditions noted are these: 1μM, one hour. The procedure, abridged:
(§1)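 Primary CLL patient MNCs (n=5 patients) were treated in culture with or without 1μM test compound for 1 hour. Cells were fixed in 4% paraformaldehyde, permeabilised in 90% methanol and stained for phospho-PLCγ2(Y759), phospho-S6(S235/236) or phospho-p65(S529) with isotype controls. Flow cytometry gave the percent of CLL cells positive for each readout.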

Another assay relates to phospho-p65(S529). The assay can be described thus: in vitro phospho-flow in CLL patient MNCs, phospho-NF-κB p65. Format: cell-based, human. Conditions: 1μM, one hour. Summed up:
as §1

The test system of the next assay is phospho-PLCγ2(Y759). In words: NSG primary CLL xenograft model, pPLCγ2 in CLL cells from spleen. The conditions noted are these: drinking water 0.3 or 0.16mg/mL, three weeks. Format: in vivo, NSG mice. The procedure, abridged: (§2)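 Human CLL patient MNCs were Ficoll-isolated and viably frozen. They were transferred at 1 × 10^8 cells/mouse into busulfan-primed NSG mice. Drinking-water dosing (0.3 or 0.16mg/mL; 0.06mg/mL in select experiments) started day −1, with vehicle controls. After 3 weeks, splenocytes were sieved, ACK-lysed, fixed (4% paraformaldehyde), permeabilised (90% methanol) and stained for pPLCγ2(Y759), pERK(T202/Y204) or Ki-67 against isotype controls. Mice were averaged per patient and compared by paired t-test.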

The next assay concerns phospho-ERK(T202/Y204). The assay can be described thus: NSG primary CLL xenograft model, pERK in CLL cells from spleen. Conditions: drinking water 0.3 or 0.16mg/mL, three weeks. Format: in vivo, NSG mice. Summed up:
as §2

The test system of assay [7] is human CLL cells. In words: NSG primary CLL xenograft model, CLL cell proliferation. Format: in vivo, NSG mice. Conditions: drinking water, three weeks, spleen. Summed up:
as §2

For assay [8], the system named is human CLL cells. In words: NSG primary CLL xenograft model, tumor burden in the spleen. Format: in vivo, NSG mice. The conditions noted are these: drinking water, three weeks. Summed up: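 Spleen tumour burden in NSG mice engrafted with 1 × 10^8 primary CLL MNCs after busulfan priming. Mice got treated or vehicle drinking water from day −1 for 3 weeks. Homogenised, sieved, ACK-lysed splenocytes were surface-stained (CD45, CD19, CD3, CD5) and analysed by flow cytometry. Burden is the percentage of CLL cells among human CD45+ cells. Per-patient averages were compared by paired t-test.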

For assay [9], the system named is human CLL cells. The assay can be described thus: NSG primary CLL xenograft model, circulating CLL cell count per μL blood. The format is in vivo, NSG mice. Conditions: drinking water, three weeks, whole blood. The procedure, abridged: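 Whole blood came from CLL-engrafted NSG mice after 3 weeks of treated or vehicle drinking water started at busulfan priming (day −1). Absolute human CLL cells (CD45+/CD19+/CD5+) per μL were counted by flow cytometry with counting beads. Values are averages of 2–5 mice per donor patient, compared by paired t-test.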

A further assay addresses murine BTK (Mus musculus, UniProt P35991). In words: BTK occupancy probe ELISA, TCL1 adoptive transfer model splenocytes. The conditions noted are these: 0.16mg/mL drinking water, one or four weeks. Format: in vivo.
The test system of assay [10] is phospho-BTK(Y223). The format is in vivo, C57BL/6 mice. Conditions: 0.16mg/mL drinking water, one or four weeks, ex vivo anti-IgM.
Another assay concerns phospho-PLCγ2(Y1217). Format: in vivo, C57BL/6 mice. Conditions: 0.16mg/mL drinking water, one or four weeks, ex vivo anti-IgM. Summed up:
(§3)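 C57BL/6 recipients received 1 × 10^7 Eμ-TCL1 leukemic cells. Drinking water with 0.16mg/mL test compound or vehicle began once blood CD5+/CD19+ cells reached ≥10%. After 1 or 4 weeks, splenocytes were stimulated ex vivo with anti-IgM. Cells were stained for B220, CD3, pPLCγ2(Y1217) (n=7/group) or pS6(S235/236) (n=14/group). Median fluorescence was read in B220+CD3− cells as % change versus vehicle, by normalised unpaired t-test.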

Assay [11] deals with phospho-S6(S235/236). Format: in vivo, C57BL/6 mice. Conditions: 0.16mg/mL drinking water, one or four weeks, ex vivo anti-IgM. The procedure, abridged:
as §3

A further assay has as its system ERBB4. Conditions: read-out: concentration inhibiting ERBB4; biochemical kinase assays; cited from earlier work.
A further assay concerns TEC. Conditions: read-out: concentration inhibiting TEC; biochemical kinase assays; cited from earlier work.

Sequence of murine BTK (P35991 whole entry): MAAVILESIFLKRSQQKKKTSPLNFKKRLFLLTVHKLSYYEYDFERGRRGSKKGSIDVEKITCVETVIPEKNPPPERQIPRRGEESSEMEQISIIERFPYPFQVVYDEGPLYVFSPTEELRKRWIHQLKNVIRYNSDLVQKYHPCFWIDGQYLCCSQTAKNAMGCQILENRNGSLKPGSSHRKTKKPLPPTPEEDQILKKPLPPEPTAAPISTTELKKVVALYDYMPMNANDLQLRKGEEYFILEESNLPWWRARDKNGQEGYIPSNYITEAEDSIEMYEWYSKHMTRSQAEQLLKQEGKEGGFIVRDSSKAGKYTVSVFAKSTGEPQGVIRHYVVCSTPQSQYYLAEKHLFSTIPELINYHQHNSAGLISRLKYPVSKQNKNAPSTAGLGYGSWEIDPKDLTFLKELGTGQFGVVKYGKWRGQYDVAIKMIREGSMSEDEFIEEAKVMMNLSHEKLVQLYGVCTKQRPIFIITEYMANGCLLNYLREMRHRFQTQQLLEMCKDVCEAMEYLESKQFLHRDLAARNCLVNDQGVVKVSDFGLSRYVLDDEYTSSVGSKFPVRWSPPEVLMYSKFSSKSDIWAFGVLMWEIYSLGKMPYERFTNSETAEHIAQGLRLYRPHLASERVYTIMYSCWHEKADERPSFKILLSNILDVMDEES

For `C=CC(=O)N1CCC[C@@H](n2nc(-c3ccc(Oc4ccccc4)cc3)c3c(N)ncnc32)C1` [ibrutinib, reference compound], the “effective dose (CD69 expression)” value in assay [1] came to 2.9 mg/kg. Moreover, the pIC50 in the assay on BTK was 8.82. In assay [2], the “IC50 values for all ten kinases with the conserved cysteine” value was “low nanomolar range”.

In the case of `CC#CC(=O)N1CCC[C@H]1c1nc(-c2ccc(C(=O)Nc3ccccn3)cc2)c2c(N)nccn12` [acalabrutinib, Acalabrutinib], the “binding across kinase panel” value in assay [3] is reported as “Minimal binding outside of BTK”. Further, at ITK, the “inhibition of ITK” value is reported as “not significantly inhibited”. Moreover, in [1], the “effective dose (CD69 expression)” value worked out at 1.3 mg/kg. For the same compound, the “inhibition of BCR signaling (CD69 expression) compared with ibrutinib” value in [1] (oral, 1mg/kg and 3mg/kg) is listed as “significantly more than ibrutinib”. In addition, the “prevention of BCR stimulation by anti-IgM (CD69)” value in assay [4] is reported as “significantly prevented BCR stimulation”. In the assay on phospho-BTK(Y223) [5], the “median change in MFI of pBTK (autophosphorylation site)” value is −15%. Moreover, the “median change in phosphorylation of S6” value in the assay on phospho-S6(S235/236) [6] is given as −20%. The “median change in phosphorylation of NF-κB (p65)” value in the assay on phospho-p65(S529) is reported as −26%. Further, the “median change in phosphorylation of PLCγ2 vs vehicle” value with phospho-PLCγ2(Y759) is −68%; in the assay with phospho-PLCγ2(Y1217), −22%. The “median change in phosphorylation of ERK vs vehicle” value in the assay with phospho-ERK(T202/Y204) is −79%. The “median change in Ki67 (CLL cell proliferation) vs vehicle” value in the assay on human CLL cells [7] is −50%. In addition, the “median change in human CLL cells in the murine spleen (tumor burden) vs vehicle” value in the assay with human CLL cells [8] is recorded as −33%. Also, the “median change in CLL cells per μL of blood vs vehicle” value in the assay with human CLL cells [9] is “+0.76%”. The “drug occupancy of murine BTK” value on murine BTK was at least 90%. Moreover, the “median change in auto-phosphorylation of BTK vs vehicle” value in the assay on phospho-BTK(Y223) [10] is listed as −31%. For the same compound, in the assay on phospho-S6(S235/236) [11], the “median change in pS6 induction vs vehicle” value was −35%. In addition, the pIC50 was 8.29 in the assay on BTK, […] with ERBB4 and […] with TEC.
